Activity calls are given as the source filed them. The rule behind the calls is not given here.
Test system: Vaccinia virus
Experiment: Antiviral activity against Vaccinia virus Lederle infected in human HEL cells assessed as reduction of virus-induced cytopathogenicity at 250 uM
Format: functional, organism-based
Conditions: Orthopoxvirus vaccinia
Procedure, shortened: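 Confluent cell monolayers were infected with 100 CCID50 of virus while exposed to varying compound concentrations. Cytopathicity was scored once it was complete in untreated infected controls. EC50 was taken as the concentration that reduced virus-induced cytopathogenicity by 50%.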

| Compound | inhibition |
| --- | --- |
| CCOP(=O)(OCC)[C@@H]1C[C@H](C(=O)Nc2ccc(OC)c(OC)c2)ON1C (mixture of isomers) | inactive |
| CCOP(=O)(OCC)[C@H]1C[C@H](C(=O)Nc2cccc(OC)c2)ON1C (racemic) | inactive |
| CCOP(=O)(OCC)[C@@H]1C[C@H](C(=O)Nc2ccc([N+](=O)[O-])cc2)ON1C (racemic) | inactive |
| CCOP(=O)(OCC)[C@H]1C[C@H](C(=O)Nc2ccc(Br)cc2)ON1C (mixture of isomers) | inactive |
| CCOP(=O)(OCC)[C@H]1C[C@H](C(=O)Nc2cccc(C#N)c2)ON1C (racemic) | inactive |
| CCOP(=O)(OCC)[C@H]1C[C@H](C(=O)Nc2ccccc2[N+](=O)[O-])ON1C (mixture of isomers) | inactive |
| CCOP(=O)(OCC)[C@H]1C[C@H](C(=O)Nc2cccc([N+](=O)[O-])c2)ON1C (mixture of isomers) | inactive |
| CCOP(=O)(OCC)[C@@H]1C[C@H](C(=O)Nc2ccccc2Br)ON1C (mixture of isomers) | inactive |
| CCOP(=O)(OCC)[C@@H]1C[C@H](C(=O)Nc2ccccc2[N+](=O)[O-])ON1C (mixture of isomers) | inactive |
| CCOP(=O)(OCC)[C@@H]1C[C@H](C(=O)Nc2ccc(C)cc2)ON1C (mixture of isomers) | inactive |
| CCOP(=O)(OCC)[C@@H]1C[C@H](C(=O)Nc2ccc(Cl)cc2)ON1C (mixture of isomers) | inactive |
| CCOP(=O)(OCC)[C@@H]1C[C@H](C(=O)Nc2cc(OC)cc(OC)c2)ON1C (mixture of isomers) | inactive |
| CCOP(=O)(OCC)[C@@H]1C[C@H](C(=O)Nc2cc(OC)c(OC)cc2C#N)ON1C (mixture of isomers) | inactive |
| CCOP(=O)(OCC)[C@@H]1C[C@H](C(=O)Nc2cc(OC)c(OC)c(OC)c2)ON1C (racemic) | inactive |
| CCOP(=O)(OCC)[C@H]1C[C@H](C(=O)Nc2ccc(C#N)cc2)ON1C (racemic) | inactive |
| CCOP(=O)(OCC)[C@@H]1C[C@H](C(=O)Nc2ccccc2Cl)ON1C (mixture of isomers) | inactive |
| CCOP(=O)(OCC)[C@H]1C[C@H](C(=O)Nc2cc(OC)c(OC)cc2C(C)=O)ON1C (mixture of isomers) | inactive |
| CCOP(=O)(OCC)[C@@H]1C[C@H](C(=O)Nc2ccc(Br)cc2)ON1C (mixture of isomers) | inactive |
| CCOP(=O)(OCC)[C@H]1C[C@H](C(=O)Nc2ccc([N+](=O)[O-])cc2)ON1C (mixture of isomers) | inactive |
| CCOP(=O)(OCC)[C@@H]1C[C@H](C(=O)Nc2ccc(C(C)=O)cc2)ON1C (racemic) | inactive |
| CCOP(=O)(OCC)[C@@H]1C[C@H](C(=O)Nc2ccccc2F)ON1C (racemic) | inactive |
| CCOP(=O)(OCC)[C@H]1C[C@H](C(=O)Nc2cc(OC)cc(OC)c2)ON1C (mixture of isomers) | inactive |
| CCOP(=O)(OCC)[C@@H]1C[C@H](C(=O)Nc2cccc(OC)c2)ON1C (mixture of isomers) | inactive |
| CCOP(=O)(OCC)[C@@H]1C[C@H](C(=O)Nc2ccc(F)cc2)ON1C (mixture of isomers) | inactive |
| CCOc1ccc(NC(=O)[C@H]2C[C@H](P(=O)(OCC)OCC)N(C)O2)cc1 (mixture of isomers) | inactive |
| CCOP(=O)(OCC)[C@H]1C[C@H](C(=O)Nc2cc(OC)c(OC)c(OC)c2)ON1C (mixture of isomers) | inactive |
| CCOP(=O)(OCC)[C@H]1C[C@H](C(=O)Nc2cc(OC)c(OC)cc2C#N)ON1C (mixture of isomers) | inactive |

| Compound | inhibition |
| --- | --- |
| CCOP(=O)(OCC)[C@H]1C[C@H](C(=O)Nc2ccccc2F)ON1C (mixture of isomers) | inactive |
| CCOP(=O)(OCC)[C@H]1C[C@H](C(=O)Nc2cccc(C(C)=O)c2)ON1C (mixture of isomers) | inactive |
| CCOP(=O)(OCC)[C@@H]1C[C@H](C(=O)Nc2cccc([N+](=O)[O-])c2)ON1C (mixture of isomers) | inactive |
| CCOP(=O)(OCC)[C@@H]1C[C@H](C(=O)Nc2cccc(C(C)=O)c2)ON1C (racemic) | inactive |
| CCOP(=O)(OCC)[C@H]1C[C@H](C(=O)Nc2cccc(Br)c2)ON1C (racemic) | inactive |
| CCOP(=O)(OCC)[C@@H]1C[C@H](C(=O)Nc2cccc(C#N)c2)ON1C (racemic) | inactive |
| CCOP(=O)(OCC)[C@H]1C[C@H](C(=O)Nc2cccc(Cl)c2)ON1C (mixture of isomers) | inactive |
| CCOP(=O)(OCC)[C@@H]1C[C@H](C(=O)Nc2cccc(Cl)c2)ON1C (mixture of isomers) | inactive |
| CCOP(=O)(OCC)[C@@H]1C[C@H](C(=O)Nc2cccc(F)c2)ON1C (mixture of isomers) | inactive |
| CCOP(=O)(OCC)[C@H]1C[C@H](C(=O)Nc2ccc(F)cc2)ON1C (racemic) | inactive |
| CCOP(=O)(OCC)[C@@H]1C[C@H](C(=O)Nc2ccc(F)cc2F)ON1C (mixture of isomers) | inactive |
| CCOP(=O)(OCC)[C@H]1C[C@H](C(=O)Nc2ccc(OC)c(OC)c2)ON1C (mixture of isomers) | inactive |
| CCOP(=O)(OCC)[C@@H]1C[C@H](C(=O)Nc2ccc(C#N)cc2)ON1C (mixture of isomers) | inactive |
| CCOP(=O)(OCC)[C@@H]1C[C@H](C(=O)Nc2cccc(Br)c2)ON1C (mixture of isomers) | inactive |
| CCOP(=O)(OCC)[C@H]1C[C@H](C(=O)Nc2ccc(Cl)cc2)ON1C (relative stereo) | inactive |
| CCOP(=O)(OCC)[C@H]1C[C@H](C(=O)Nc2ccc(C)cc2)ON1C (relative stereo) | inactive |
| CCOP(=O)(OCC)[C@@H]1C[C@H](C(=O)Nc2ccccc2C(C)=O)ON1C (mixture of isomers) | inactive |
| CCOP(=O)(OCC)[C@H]1C[C@H](C(=O)Nc2cccc(F)c2)ON1C (mixture of isomers) | inactive |
| CCOP(=O)(OCC)[C@H]1C[C@H](C(=O)Nc2cccc(C)c2)ON1C (racemic) | inactive |
| CCOc1ccc(NC(=O)[C@H]2C[C@@H](P(=O)(OCC)OCC)N(C)O2)cc1 (racemic) | inactive |
| CCOP(=O)(OCC)[C@@H]1C[C@@H](C(=O)Nc2ccccc2Cl)ON1C (racemic) | inactive |
| CCOP(=O)(OCC)[C@@H]1C[C@H](C(=O)Nc2cccc(C)c2)ON1C (mixture of isomers) | inactive |
| CCOP(=O)(OCC)[C@H]1C[C@H](C(=O)Nc2ccc(F)cc2F)ON1C (mixture of isomers) | inactive |
| CCOP(=O)(OCC)[C@@H]1C[C@H](C(=O)Nc2cc(OC)c(OC)cc2C(C)=O)ON1C (mixture of isomers) | inactive |
| CCOP(=O)(OCC)[C@H]1C[C@H](C(=O)Nc2ccc(C(C)=O)cc2)ON1C (mixture of isomers) | inactive |
| CCOP(=O)(OCC)[C@H]1C[C@H](C(=O)Nc2ccccc2C(C)=O)ON1C (mixture of isomers) | inactive |
| CCOP(=O)(OCC)[C@H]1C[C@H](C(=O)Nc2ccccc2Br)ON1C (mixture of isomers) | inactive |

— ChEMBL document CHEMBL2331506, “Design, synthesis, antiviral and cytostatic evaluation of novel isoxazolidine nucleotide analogues with a carbamoyl linker” (Bioorg Med Chem, 2013)
